In data set [1] the test system is Streptococcus mutans. The data set can be described thus: Inhibition of biofilm formation of Streptococcus mutans UA159 at 200 uM after 16 hrs by crystal violet staining. The data set is classed as functional. Conditions: for inhibition at 200 µM: UA159, 16 h. An outline of the steps: (§1)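 S. mutans UA159 co-incubated with compound at various concentrations; biofilm quantified by crystal violet protocol, read at OD562.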

Data set [2] relates to Streptococcus mutans. Description: Growth inhibition of Streptococcus mutans UA159 at 200 uM after 24 hrs. To be noted: for inhibition at 200 µM: Streptococcus mutans, UA159, 24 h, read-out: GI; for growth inhibition (GI): streptococcus mutans, in vivo, 24 h, 200 µM. The data set is classed as organism-based. Put shortly: (§2)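 S. mutans UA159, S. sanguinis or S. gordonii co-incubated with compound at various concentrations; growth read as OD470; inhibition expressed relative to DMSO.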

Data set [3] has as its system Streptococcus mutans. Description: Inhibition of biofilm formation of Streptococcus mutans UA159 after 16 hrs by crystal violet staining based serial dilution method. The data set is classed as functional, organism-based. An outline of the steps: as §1
In data set [4] the test system is Streptococcus mutans. Description: Growth inhibition of Streptococcus mutans UA159 after 16 hrs. It is filed as organism-based. Put shortly:
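S. mutans UA159 co-incubated with compound at various concentrations; growth measured at OD470.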

The test system of data set [5] is Streptococcus mutans. Description: Selectivity index, ratio of growth inhibition IC50 for Streptococcus mutans UA159 to biofilm inhibition IC50 for Streptococcus mutans UA159.
The subject of data set [6] is Streptococcus gordonii. Description: Growth inhibition of Streptococcus gordonii at 200 uM after 24 hrs. Conditions: read-out: GI. The data set is classed as organism-based. An outline of the steps:
as §2

Data set [7] deals with Streptococcus sanguinis. Description: Growth inhibition of Streptococcus sanguinis SK36 at 200 uM after 24 hrs. Conditions: SK36, 24 h, read-out: GI. An outline of the steps:
as §2

Data set [8] deals with T1, Glucosyltransferase-SI (Streptococcus mutans serotype c (strain ATCC 700610 / UA159)) (UniProt P13470).
T1 sequence (whole entry): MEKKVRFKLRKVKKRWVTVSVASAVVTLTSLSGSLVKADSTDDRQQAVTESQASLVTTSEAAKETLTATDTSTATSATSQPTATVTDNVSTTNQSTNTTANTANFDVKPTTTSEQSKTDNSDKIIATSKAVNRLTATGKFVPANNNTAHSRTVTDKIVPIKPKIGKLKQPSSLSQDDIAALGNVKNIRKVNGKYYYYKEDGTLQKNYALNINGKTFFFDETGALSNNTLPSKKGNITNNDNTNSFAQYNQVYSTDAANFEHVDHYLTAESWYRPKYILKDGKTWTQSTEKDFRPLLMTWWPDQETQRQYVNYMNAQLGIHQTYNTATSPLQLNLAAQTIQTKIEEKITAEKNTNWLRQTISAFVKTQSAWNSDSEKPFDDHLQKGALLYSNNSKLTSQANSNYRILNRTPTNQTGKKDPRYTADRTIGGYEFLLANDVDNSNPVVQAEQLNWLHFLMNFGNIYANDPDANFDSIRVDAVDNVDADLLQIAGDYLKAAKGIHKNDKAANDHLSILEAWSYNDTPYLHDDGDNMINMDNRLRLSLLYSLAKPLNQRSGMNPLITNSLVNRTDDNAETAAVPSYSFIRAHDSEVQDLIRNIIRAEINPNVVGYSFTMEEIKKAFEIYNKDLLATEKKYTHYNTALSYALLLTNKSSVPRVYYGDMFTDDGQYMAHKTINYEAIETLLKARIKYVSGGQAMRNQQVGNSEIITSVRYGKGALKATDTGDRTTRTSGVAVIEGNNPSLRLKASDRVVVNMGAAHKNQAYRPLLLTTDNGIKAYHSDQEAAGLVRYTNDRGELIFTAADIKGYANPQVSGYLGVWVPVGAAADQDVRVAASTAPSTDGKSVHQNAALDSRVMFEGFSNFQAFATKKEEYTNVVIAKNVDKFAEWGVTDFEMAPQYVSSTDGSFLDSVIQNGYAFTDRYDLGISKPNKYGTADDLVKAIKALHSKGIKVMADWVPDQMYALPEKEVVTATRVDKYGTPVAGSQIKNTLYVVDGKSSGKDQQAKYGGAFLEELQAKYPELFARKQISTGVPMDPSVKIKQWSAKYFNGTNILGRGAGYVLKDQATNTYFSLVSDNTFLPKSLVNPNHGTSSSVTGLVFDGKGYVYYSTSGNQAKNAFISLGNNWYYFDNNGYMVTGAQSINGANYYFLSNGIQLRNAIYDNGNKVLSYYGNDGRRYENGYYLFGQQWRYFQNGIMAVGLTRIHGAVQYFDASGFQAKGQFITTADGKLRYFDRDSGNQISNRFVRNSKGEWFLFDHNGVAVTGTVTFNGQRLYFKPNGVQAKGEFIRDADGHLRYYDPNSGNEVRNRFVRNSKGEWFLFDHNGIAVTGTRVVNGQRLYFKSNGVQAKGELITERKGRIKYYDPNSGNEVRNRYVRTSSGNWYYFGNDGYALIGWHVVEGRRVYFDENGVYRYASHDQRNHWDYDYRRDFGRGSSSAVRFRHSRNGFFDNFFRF
The data set can be described thus: Inhibition of Wild-type Streptococcus mutans UA159 glucosyltransferase C at 50 uM by zymography. An outline of the steps: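 Compound (50 µM) added to overnight S. mutans UA159 wild-type cultures; Gtfs concentrated from supernatants, run on duplicate SDS-PAGE; second gel used for zymogram, glucan band intensity taken as Gtf activity.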

For data set [9], the target named is T1, Glucosyltransferase-SI (Streptococcus mutans serotype c (strain ATCC 700610 / UA159)). The data set can be described thus: Inhibition of Wild-type Streptococcus mutans UA159 glucosyltransferase C at 50 uM by coomassie blue staining based SDS-PAGE method. An outline of the steps: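 Compound (50 µM) added to overnight S. mutans UA159 wild-type cultures; Gtfs collected and concentrated from supernatants, run on SDS-PAGE in duplicate; one gel Coomassie blue stained for protein levels.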

Data set [10] has as its system Streptococcus mutans. The data set can be described thus: Inhibition of biofilm formation of Streptococcus mutans UA159 at 25 to 100 uM by Syto9 staining based assay. The data set is classed as functional, organism-based. An outline of the steps: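 S. mutans UA159 wild type co-incubated with compound at various concentrations; resulting biofilms stained with Syto9 and examined by microscopy.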

Where [11] appears, read: Streptococcus mutans, UA159, 16 h.
[12] abbreviates: Streptococcus mutans, UA159, 16 h, read-out: IC50.

The values that follow come from ChEMBL document CHEMBL3822431, “Hydroxychalcone inhibitors of Streptococcus mutans glucosyl transferases and biofilms as potential anticaries agents” (Bioorg Med Chem Lett, 2016).

SMILES strings stand for the structures. Calls of active or inactive are those of the source. The calls are words filed in the database; no cut-off is given here.

Usually IC50 stands for the concentration at which inhibition is half-maximal. Take `COc1cc(/C=C/C(=O)c2ccccc2O)ccc1O`: the inhibition at 200 µM in data set [1] came out at 86%; in data set [2], 85%. In addition, the IC50 came out at 61 µM in data set [3] (setting [11]) and 44 µM in data set [4] (setting [12]).
Regarding `O=C(/C=C/c1ccc(O)cc1)c1ccccc1O`, the results for the inhibition at 200 µM in [1] and in data set [2] were 27% and 48%, respectively.
Take `COc1cc(C(=O)/C=C/c2ccccc2O)ccc1O`: the inhibition at 200 µM was 85% in [1] and 71% in data set [2]. Further, the IC50 in data set [3] (setting [11]) was 34 µM; in [4] (setting [12]), 40 µM.
In data set [3], `O=C(/C=C/c1ccc(O)cc1O)c1cccc(O)c1` (stereo in doubt; 9a) gave an IC50 of 68 µM. The “Ratio IC50” value in [5] was 9.4.
For `COc1ccc(/C=C/C(=O)c2cc(N(C)C)c(O)c(N(C)C)c2)cc1`, in data set [1], the inhibition entry is “inactive”. The “growth inhibition (GI)” value in data set [2] is listed as “Not Active”.
In the case of `COc1ccc(/C=C/C(=O)c2cc(O)ccc2O)cc1`, the inhibition at 200 µM in data set [1] worked out at 87%; in data set [2], 76%.
Consider `COc1cc(/C=C/C(=O)c2ccc(O)cc2)cc(OC)c1OC`, for which the “growth inhibition (GI)” value in [2] is listed as “Not Active”.
With `O=C(/C=C/c1ccccc1)c1ccc(O)cc1O` [2',4'-DIHYDROXYCHALCONE], the inhibition result in [1] was “inactive”. The “growth inhibition (GI)” value in data set [2] is “Not Active”.
In the case of `O=C(/C=C/c1cccc(O)c1)c1ccccc1O`, the inhibition at 200 µM in data set [1] amounted to 84%; in data set [2], 86%. In addition, the IC50 in data set [3] (setting [11]) was 64 µM; in data set [4] (setting [12]) it was 32 µM.
As for `O=C(/C=C/c1cc(O)c(O)cc1O)c1ccccc1O` (stereo in doubt; 18c), the figures for the IC50 in data set [3] and in [4] (setting [12]) were 224 µM and 323 µM, respectively. Further, the “Ratio IC50” value in data set [5] came out at 1.5.
`O=C(/C=C/c1cc(O)c(O)cc1O)c1ccccc1O` (stereo in doubt; 18d) [listing 1 of 2 here]: the figures for the IC50 in [3] and in data set [4] (read-out: IC50) were 76 µM and 376 µM, respectively. Moreover, in data set [5], the “Ratio IC50” value is reported as 4.9.
On to `O=C(/C=C/c1cc(Cl)cc(Cl)c1O)c1cccc(O)c1`, for which the inhibition at 200 µM in data set [1] was found to be 81%; in [2], 82%.
For the compound `O=C(/C=C/c1ccccc1O)c1ccc(O)cc1O`, the inhibition result in [1] was “inactive”. For the same compound, the “growth inhibition (GI)” value in data set [2] is on record as “Not Active”.
For `O=C(/C=C/c1ccc(O)cc1O)c1cccc(O)c1` (stereo in doubt; 9) [listing 1 of 2 here], the inhibition at 200 µM in [6] amounted to 10%; in [1] it was 93%; in data set [2] it was 10%; in data set [7] it was 10%. Further, the IC50 in data set [3] was 32 µM; in [4] it was “Not Active”.
On to `O=C(/C=C/c1ccccc1O)c1cccc(O)c1`, for which, in [2], the “growth inhibition (GI)” value is given as “Not Active”.
Regarding `COc1ccc(/C=C/C(=O)c2ccc(OC)c(OC)c2)cc1O`, the inhibition at 200 µM in [1] was 27%; in [2], 30%.
With `O=C(/C=C/c1cc(O)c(O)cc1O)c1ccccc1O` (stereo in doubt; 18d) [listing 2 of 2 here], the inhibition entry in data set [8] and in [9] was “Active” throughout.
Regarding `COc1ccc(/C=C/C(=O)c2ccc3c(c2)OCO3)cc1O`, the inhibition entry in data set [1] was “inactive”. Further, the “growth inhibition (GI)” value in [2] was “Not Active”.
On to `O=C(/C=C/c1ccc(O)cc1O)c1cccc(O)c1` (stereo in doubt; 9) [listing 2 of 2 here], for which the inhibition entry in [3] was “Dose-dependent effect”. In addition, the inhibition entry in [10] was “Active”.
